Legend:
[1] = test system: NCI-H460; test: Cytotoxicity against human NCI-H460 cells at 1 uM after 72 hrs by MTT assay; format: functional; conditions: NCI-H460, 72 h, read-out: GI
Procedure, shortened: (§1)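 Cells plated at 2000–5000/well, attached overnight at 37 °C. DMSO stocks (100 mM) serially diluted in medium to a final 1 µM, tested in duplicate wells. Exposure 72 h at 37 °C, 5% CO₂. MTT (5 mg/mL, 10 µL) added for 4 h. Lysis in 10% SDS / 5% isopropanol / 0.012 N HCl, then OD read at 580–680 nm.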

[2] = test system: HL-60; test: Cytotoxicity against human HL60 cells at 1 uM after 72 hrs by MTT assay; format: functional; conditions: HL-60, 72 h, read-out: GI; procedure, shortened: as §1
[3] = test system: A2780; test: Cytotoxicity against human A2780 cells at 1 uM after 72 hrs by MTT assay; format: functional; conditions: A2780, 72 h, read-out: GI; procedure, shortened: as §1
[4] = test system: A-375; test: Cytotoxicity against human A375 cells at 1 uM after 72 hrs by MTT assay; format: functional; conditions: A-375, 72 h, read-out: GI
Procedure, shortened: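 Cells plated at 2000–5000/well, attached overnight at 37 °C. DMSO stocks (100 mM) serially diluted in medium to a final 1 µM, tested in duplicate wells. MTT (5 mg/mL, 10 µL) added for 4 h. Lysis in 10% SDS / 5% isopropanol / 0.012 N HCl, then OD read at 580–680 nm.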

[5] = (§2) Apparent permeability from basolateral to apical side in human Caco2 cells at 10 uM after 90 mins by LC-MS/MS analysis; format: ADME, cell-based, Caco-2; conditions: Caco-2
[6] = test system: HeLa; test: Cytotoxicity against human HeLa cells at 1 uM after 72 hrs by MTT assay; format: functional; conditions: read-out: GI; procedure, shortened: as §1
[7] = test system: HT-29; test: Cytotoxicity against human HT-29 cells at 1 uM after 72 hrs by MTT assay; format: functional; conditions: HT-29, 72 h, read-out: GI; procedure, shortened: as §1
[8] = (§3) Efflux ratio of apparent permeability from basolateral to apical side over apical to basolateral side in human Caco2 cells at 10 uM after 90 mins by LC-MS/MS analysis; format: ADME, cell-based, Caco-2; conditions: Caco-2
Procedure, shortened: (§4)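 Caco-2 cells cultured 21 days on 24-well inserts, TEER >250 Ω·cm². Monolayers pre-incubated in HBSS pH 7.4 at 37 °C. Compound added to the donor side at 10 µM, 37 °C, 5% CO₂, 90 min, in the A-to-B and B-to-A directions. Donor and receiver levels measured by LC-MS/MS. Papp calculated from receiver amount, membrane area 0.7 cm², time and initial donor concentration. Efflux ratio = B–A/A–B.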

[9] = test system: MCF7; test: Cytotoxicity against human MCF7 cells at 1 uM after 72 hrs by MTT assay; format: functional; conditions: MCF7, 72 h, read-out: GI; procedure, shortened: as §1
[10] = (§5) Apparent permeability from apical to basolateral side in human Caco2 cells at 10 uM after 90 mins by LC-MS/MS analysis; format: ADME, cell-based, Caco-2; conditions: Caco-2
[11] = test system: MCF7; test: Cytotoxicity against human MCF7 cells after 72 hrs by MTT assay; format: functional, cell-based; conditions: MCF7, 72 h
Procedure, shortened: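 MCF-7 cells exposed to compound for 72 h and read by MTT. At least six replicate wells per assay, run on three separate occasions. IC₅₀ given as mean with standard deviation.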

[12] = test system: DU-145; test: Cytotoxicity against human DU145 cells at 1 uM after 72 hrs by MTT assay; format: functional; conditions: DU-145, 72 h, read-out: GI; procedure, shortened: as §1
[13] = Apparent permeability from basolateral to apical side in wild-type MDCK cells at 5 uM after 90 mins; format: ADME, cell-based, Canis lupus familiaris; conditions: dog
Procedure, shortened: (§6)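 MDCK-MDR1 monolayers grown on polycarbonate filter Transwells, confluent 5 days after seeding, TEER >1000 Ω·cm² before use. MDCK-WT cells plated at 5.0 × 10⁴ cells/well and used after 6 days at TEER >200 Ω·cm². Transport run at 37 °C in HBSS pH 7.4 for 90 min, in both directions. Lucifer yellow permeability and TEER change served as monolayer integrity checks. Efflux ratio = Papp(B–A)/Papp(A–B).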

[14] = test system: MDR1; test: Apparent permeability from apical to basolateral side in MDCK cells expressing MDR1 at 5 uM after 90 mins; format: ADME, cell-based, Canis lupus familiaris; conditions: dog; procedure, shortened: as §6
[15] = molecular target: ATP-dependent translocase ABCB1 (Homo sapiens, UniProt P08183); test: Inhibition of MDR1 (unknown origin) expressed in MDCK cells at 10 uM after 90 mins; format: ADME, cell-based; conditions: 1.5 h
Sequence of ATP-dependent translocase ABCB1 (P08183 whole entry): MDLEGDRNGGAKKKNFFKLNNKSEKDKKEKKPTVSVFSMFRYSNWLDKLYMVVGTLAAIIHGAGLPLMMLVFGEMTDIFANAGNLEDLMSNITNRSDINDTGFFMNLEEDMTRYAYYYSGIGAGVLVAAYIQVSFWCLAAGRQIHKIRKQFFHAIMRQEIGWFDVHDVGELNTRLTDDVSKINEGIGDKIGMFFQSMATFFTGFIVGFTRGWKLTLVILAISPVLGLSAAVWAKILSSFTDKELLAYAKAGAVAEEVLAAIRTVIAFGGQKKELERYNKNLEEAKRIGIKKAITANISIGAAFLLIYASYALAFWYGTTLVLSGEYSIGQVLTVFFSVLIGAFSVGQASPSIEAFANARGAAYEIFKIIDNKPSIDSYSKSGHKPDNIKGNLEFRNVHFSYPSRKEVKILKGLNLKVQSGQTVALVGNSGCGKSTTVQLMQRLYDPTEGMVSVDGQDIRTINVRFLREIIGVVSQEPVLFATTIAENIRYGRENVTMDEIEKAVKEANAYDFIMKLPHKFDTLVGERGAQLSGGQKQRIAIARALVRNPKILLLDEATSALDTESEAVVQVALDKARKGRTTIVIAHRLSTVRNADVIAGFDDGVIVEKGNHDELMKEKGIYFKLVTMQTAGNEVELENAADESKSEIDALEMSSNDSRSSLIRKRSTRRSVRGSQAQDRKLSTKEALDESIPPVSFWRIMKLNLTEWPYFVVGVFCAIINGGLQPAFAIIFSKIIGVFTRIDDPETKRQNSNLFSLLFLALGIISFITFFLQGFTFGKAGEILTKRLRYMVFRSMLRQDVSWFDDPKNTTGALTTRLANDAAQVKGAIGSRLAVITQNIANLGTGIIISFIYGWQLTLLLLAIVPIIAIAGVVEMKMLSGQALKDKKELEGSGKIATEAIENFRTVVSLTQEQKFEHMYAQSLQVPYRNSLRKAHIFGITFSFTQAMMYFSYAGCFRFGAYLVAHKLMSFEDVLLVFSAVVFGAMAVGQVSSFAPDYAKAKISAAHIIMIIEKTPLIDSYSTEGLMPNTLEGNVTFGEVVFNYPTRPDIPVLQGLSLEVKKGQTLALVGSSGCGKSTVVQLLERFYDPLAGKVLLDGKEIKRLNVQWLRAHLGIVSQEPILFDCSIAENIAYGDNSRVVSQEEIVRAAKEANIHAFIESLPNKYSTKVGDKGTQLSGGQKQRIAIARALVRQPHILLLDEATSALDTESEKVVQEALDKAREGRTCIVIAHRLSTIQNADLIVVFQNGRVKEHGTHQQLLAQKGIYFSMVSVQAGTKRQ
Procedure, shortened: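 P-gp inhibition measured as digoxin bidirectional transport across MDCK-MDR1 monolayers at 37 °C in HBSS pH 7.4, with test compound present at 10 µM. Read-out is the change in digoxin efflux ratio, Papp(B–A)/Papp(A–B).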

[16] = Efflux ratio of apparent permeability from basolateral to apical side over apical to basolateral side in wild-type MDCK cells at 5 uM after 90 mins; format: ADME, cell-based, Canis lupus familiaris; conditions: dog; procedure, shortened: as §6
[17] = test system: Caco-2; test: as §2; format: ADME, cell-based; conditions: caco-2, 1.5 h, 10 µM
[18] = test system: MDR1; test: Efflux ratio of apparent permeability from basolateral to apical side over apical to basolateral side in MDCK cells expressing MDR1 at 5 uM after 90 mins; format: ADME, cell-based, Canis lupus familiaris; conditions: dog; procedure, shortened: as §6
[19] = test system: MDR1; test: Apparent permeability from basolateral to apical side in MDCK cells expressing MDR1 at 5 uM after 90 mins; format: ADME, cell-based, Canis lupus familiaris; conditions: dog; procedure, shortened: as §6
[20] = test system: Caco-2; test: as §3; format: ADME, cell-based; conditions: caco-2, 1.5 h, 10 µM; procedure, shortened: as §4
[21] = Apparent permeability from apical to basolateral side in wild-type MDCK cells at 5 uM after 90 mins; format: ADME, cell-based, Canis lupus familiaris; conditions: dog; procedure, shortened: as §6
[22] = test system: Caco-2; test: as §5; format: ADME, cell-based; conditions: caco-2, 1.5 h, 10 µM

SMILES	inhibition of growth at 1 µM [1]	inhibition of growth at 1 µM [2]	inhibition of growth at 1 µM [3]	inhibition of growth at 1 µM [4]	Papp B→A at 1.5 h, 10 µM [5]	inhibition of growth at 1 µM [6]	inhibition of growth at 1 µM [7]	efflux ratio at 1.5 h, 10 µM [8]	inhibition of growth at 1 µM [9]	Papp A→B at 1.5 h, 10 µM [10]	IC50 [11]	inhibition of growth at 1 µM [12]	Papp B→A at 1.5 h, 5 µM [13]	Papp A→B at 1.5 h, 5 µM [14]	inhibition (INH) [15]	efflux ratio at 1.5 h, 5 µM [16]	efflux ratio at 1.5 h, 5 µM [18]	Papp B→A at 1.5 h, 5 µM [19]	Papp A→B at 1.5 h, 5 µM [21]	further results
CO[C@H]1C[C@H]2OC[C@@]2(OC(C)=O)[C@H]2[C@H](OC(=O)c3ccccc3)[C@]3(O)C[C@H](OC(=O)[C@H](O)[C@@H](NC(=O)OC(C)(C)C)c4ccccc4)C(C)=C([C@@H](OC(=O)N(C)C)C(=O)[C@]12C)C3(C)C	83.3%	97.2%	94.8%	87.7%	33.1 ×10⁻⁶ cm/s	99.8%	87.9%	4.08	93.5%	8.11 ×10⁻⁶ cm/s	1.58 nM	84.8%								
COC(=O)O[C@H]1C(=O)[C@]2(C)[C@@H](OC)C[C@H]3OC[C@@]3(OC(C)=O)[C@H]2[C@H](OC(=O)c2ccccc2)[C@]2(O)C[C@H](OC(=O)[C@H](O)[C@@H](NC(=O)OC(C)(C)C)c3ccccc3)C(C)=C1C2(C)C	80.4%	97.4%	94.1%	103%	29.2 ×10⁻⁶ cm/s	99.5%	87.3%	4.22	95.3%	6.91 ×10⁻⁶ cm/s	1.4 nM	83.3%								
CO[C@H]1C(=O)[C@]2(C)[C@@H](OC(=O)N(C)C)C[C@H]3OC[C@@]3(OC(C)=O)[C@H]2[C@H](OC(=O)c2ccccc2)[C@]2(O)C[C@H](OC(=O)[C@H](O)[C@@H](NC(=O)OC(C)(C)C)c3ccccc3)C(C)=C1C2(C)C	86.6%	97.8%	95.8%	90.4%		103%	89.8%		102%		9.63 nM	87.5%	3.17 ×10⁻⁶ cm/s	0.52 ×10⁻⁶ cm/s	Active	2.28	10.1	5.26 ×10⁻⁶ cm/s	1.39 ×10⁻⁶ cm/s	Papp [17]: 26 ×10⁻⁶ cm/s; Ratio [20]: 1.73; Papp [22]: 10.6 ×10⁻⁶ cm/s
CO[C@H]1C(=O)[C@]2(C)[C@@H](OC(=O)N(C)C)C[C@H]3OC[C@@]3(OC(C)=O)[C@H]2[C@H](OC(=O)c2ccccc2)[C@]2(O)C[C@H](OC(=O)[C@H](O)[C@H](CC(C)C)NC(=O)OC(C)(C)C)C(C)=C1C2(C)C						102%					13.3 nM									Papp [17]: 30.9 ×10⁻⁶ cm/s; Ratio [20]: 1.59; Papp [22]: 10.7 ×10⁻⁶ cm/s
COC(=O)O[C@H]1C[C@H]2OC[C@@]2(OC(C)=O)[C@H]2[C@H](OC(=O)c3ccccc3)[C@]3(O)C[C@H](OC(=O)[C@H](O)[C@@H](NC(=O)OC(C)(C)C)c4ccccc4)C(C)=C([C@@H](OC)C(=O)[C@]12C)C3(C)C	89.5%	97%	96.4%	97.4%	38.8 ×10⁻⁶ cm/s	102%	89.7%	5.23	103%	6.97 ×10⁻⁶ cm/s	4.97 nM	88.5%								
CO[C@H]1C(=O)[C@]2(C)[C@@H](OC)C[C@H]3OC[C@@]3(OC(C)=O)[C@H]2[C@H](OC(=O)c2ccccc2)[C@]23OC(=O)O[C@H]2[C@H](OC(=O)[C@H](O)[C@@H](NC(=O)OC(C)(C)C)c2ccccc2)C(C)=C1C3(C)C	82.2%	95.9%	94.7%	89.8%	18.2 ×10⁻⁶ cm/s	98.2%	89%	6.42	93.5%	2.83 ×10⁻⁶ cm/s	2.1 nM	84.7%								
CO[C@H]1C[C@H]2OC[C@@]2(OC(C)=O)[C@H]2[C@H](OC(=O)c3ccccc3)[C@]34OC(=O)O[C@H]3[C@H](OC(=O)[C@H](O)[C@@H](NC(=O)OC(C)(C)C)c3ccccc3)C(C)=C([C@@H](OC(=O)N(C)C)C(=O)[C@]12C)C4(C)C					33.5 ×10⁻⁶ cm/s			2.04		16.4 ×10⁻⁶ cm/s	7.93 nM		2.99 ×10⁻⁶ cm/s	0.63 ×10⁻⁶ cm/s	Active	2.13	10.1	6.38 ×10⁻⁶ cm/s	1.4 ×10⁻⁶ cm/s	
C[C@H]1O[C@@H](O[C@H]2[C@@H](O)C[C@H](O[C@H]3[C@@H](O)C[C@H](O[C@H]4CC[C@@]5(C)[C@H](CC[C@@H]6[C@@H]5C[C@@H](O)[C@]5(C)[C@@H](C7=CC(=O)OC7)CC[C@]65O)C4)O[C@@H]3C)O[C@@H]2C)C[C@H](O)[C@@H]1O [DIGOXIN]													8.06 ×10⁻⁶ cm/s	0.19 ×10⁻⁶ cm/s		22.7	65.5	12.4 ×10⁻⁶ cm/s	0.35 ×10⁻⁶ cm/s	
CC(=O)O[C@H]1C(=O)[C@@]2(C)[C@H]([C@H](OC(=O)c3ccccc3)[C@]3(O)C[C@H](OC(=O)[C@H](O)[C@@H](NC(=O)c4ccccc4)c4ccccc4)C(C)=C1C3(C)C)[C@]1(OC(C)=O)CO[C@@H]1C[C@@H]2O [PACLITAXEL]					33.4 ×10⁻⁶ cm/s			34.4		0.97 ×10⁻⁶ cm/s	7.05 nM		29.8 ×10⁻⁶ cm/s	0.13 ×10⁻⁶ cm/s	Not Active	344	334	44.1 ×10⁻⁶ cm/s	0.09 ×10⁻⁶ cm/s	

From ChEMBL document CHEMBL3098054, “The synthesis of novel taxoids for oral administration” (Bioorg Med Chem, 2014)
